Laboratory results published in article PMC6815762 (Drug Design, Development and Therapy, 2019).
Peptide text beside a SMILES is read from it.

Tests used:
hCMEC/D3 cells [1] = assay: Tube formation assay on Matrigel; format: cell-based, human; details: VEGF 10 ng/mL, positive control, 12 hr
integrin αvβ3 [2] = biological target: integrin αvβ3 (Homo sapiens, UniProt P05106+P06756); assay: Determination of the dissociation constant by ELISA; format: binding
Summary of the method: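 Solution-phase ELISA after Friguet. Integrin αvβ3 (serial, 0.5–32 nM) was equilibrated with test peptide (0.5 nM) for 4 hrs at 37°C. The mixture was moved to wells precoated with anti-integrin αvβ3 antibody (1:50) for 1 hr at room temperature, washed, and bound complexes detected by ELISA. Absorbance was taken without receptor (A0) and at each receptor concentration (A). Run in triplicate; Kd from one-site specific binding nonlinear regression.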

hCMEC/D3 cells [3] = assay: Cell proliferation assay; format: cell-based, human; details: 48 hr incubation, MTT, 570 nm, p > 0.05
integrin αvβ3 [4] = biological target: integrin αvβ3 (UniProt P06756); assay: ELISA
integrin αvβ3 (UniProt P06756), sequence (P06756 31-1048, chain 1 of 2): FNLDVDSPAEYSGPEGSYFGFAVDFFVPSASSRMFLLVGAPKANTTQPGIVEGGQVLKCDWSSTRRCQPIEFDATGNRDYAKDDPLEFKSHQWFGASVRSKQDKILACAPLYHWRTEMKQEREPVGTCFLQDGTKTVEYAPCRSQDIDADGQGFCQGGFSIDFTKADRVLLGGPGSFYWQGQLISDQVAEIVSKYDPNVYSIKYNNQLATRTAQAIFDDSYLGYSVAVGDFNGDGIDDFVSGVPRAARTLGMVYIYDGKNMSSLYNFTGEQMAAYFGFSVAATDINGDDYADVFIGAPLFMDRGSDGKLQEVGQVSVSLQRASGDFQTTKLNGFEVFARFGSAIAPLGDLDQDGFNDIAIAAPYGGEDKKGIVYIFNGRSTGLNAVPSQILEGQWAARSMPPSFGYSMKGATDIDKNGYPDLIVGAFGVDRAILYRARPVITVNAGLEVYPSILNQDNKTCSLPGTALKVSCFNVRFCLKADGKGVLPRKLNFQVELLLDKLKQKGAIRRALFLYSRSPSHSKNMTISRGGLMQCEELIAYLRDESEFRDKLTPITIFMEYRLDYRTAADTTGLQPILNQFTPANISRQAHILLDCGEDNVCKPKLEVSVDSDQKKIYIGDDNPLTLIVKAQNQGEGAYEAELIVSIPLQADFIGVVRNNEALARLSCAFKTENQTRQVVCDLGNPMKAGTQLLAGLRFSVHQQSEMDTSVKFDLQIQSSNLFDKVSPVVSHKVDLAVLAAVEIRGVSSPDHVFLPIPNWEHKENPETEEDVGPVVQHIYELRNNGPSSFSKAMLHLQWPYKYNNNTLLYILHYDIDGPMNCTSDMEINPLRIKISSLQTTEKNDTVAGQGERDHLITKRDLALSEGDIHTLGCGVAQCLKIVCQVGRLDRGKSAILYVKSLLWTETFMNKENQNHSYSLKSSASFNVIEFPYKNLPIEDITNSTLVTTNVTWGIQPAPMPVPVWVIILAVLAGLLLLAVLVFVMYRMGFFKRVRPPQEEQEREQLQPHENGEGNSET
integrin αvβ3 (UniProt P06756), sequence (P05106 27-788, chain 2 of 2, further chain): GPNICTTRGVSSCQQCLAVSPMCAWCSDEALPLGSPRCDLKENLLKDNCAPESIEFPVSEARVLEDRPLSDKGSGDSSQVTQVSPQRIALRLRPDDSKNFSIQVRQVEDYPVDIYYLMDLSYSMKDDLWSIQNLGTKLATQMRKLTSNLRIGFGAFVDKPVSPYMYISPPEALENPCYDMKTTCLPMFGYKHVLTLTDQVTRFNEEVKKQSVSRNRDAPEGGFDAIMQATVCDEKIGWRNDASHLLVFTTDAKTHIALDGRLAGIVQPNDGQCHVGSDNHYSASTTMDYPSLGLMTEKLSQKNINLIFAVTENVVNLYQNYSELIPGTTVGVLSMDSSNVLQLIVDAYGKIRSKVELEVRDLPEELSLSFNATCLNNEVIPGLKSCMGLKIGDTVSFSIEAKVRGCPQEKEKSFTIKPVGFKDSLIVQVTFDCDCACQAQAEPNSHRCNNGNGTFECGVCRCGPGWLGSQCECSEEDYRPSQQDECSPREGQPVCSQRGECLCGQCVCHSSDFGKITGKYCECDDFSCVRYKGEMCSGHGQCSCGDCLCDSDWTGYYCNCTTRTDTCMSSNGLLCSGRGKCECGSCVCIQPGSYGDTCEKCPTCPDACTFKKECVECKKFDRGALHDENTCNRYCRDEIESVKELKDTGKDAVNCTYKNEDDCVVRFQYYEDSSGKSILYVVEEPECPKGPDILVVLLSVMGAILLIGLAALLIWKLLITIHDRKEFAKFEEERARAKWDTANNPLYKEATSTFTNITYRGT

integrin αvβ3 (Homo sapiens, UniProt P05106+P06756), sequence (P06756 31-1048): as the sequence (P06756 31-1048, chain 1 of 2) above
integrin αvβ3 (Homo sapiens, UniProt P05106+P06756), sequence (P05106 27-788): as the sequence (P05106 27-788, chain 2 of 2, further chain) above

VEGF was tested, and the “tube formation, result in words” value (hCMEC/D3 cells [1]) was “the tube-like structures were developed from clear elongated cell bodies, which connected to form a polygon network”.

Molecule N=C(N)NCCC[C@H](NC(=O)[C@@H]1CCCN1C(=O)[C@H](Cc1c[nH]c2ccccc12)NC(=O)[C@H](CCCNC(=N)N)NC(=O)[C@H](Cc1ccccc1)NC(=O)[C@H](CC(=O)O)NC(=O)CNC(=O)[C@@H](N)CCCNC(=N)N)C(=O)O [GCPF] (H-RGDFRWPR-OH) has a Kd (integrin αvβ3 [2]) of 2.41 ± 0.455 nM, a proliferation inhibition rate (hCMEC/D3 cells [3]; 1 μg/mL) of 0.15% and a proliferation inhibition rate (hCMEC/D3 cells [3]; 10 μg/mL) of 13.49%. The proliferation inhibition rate (hCMEC/D3 cells [3]; 100 μg/mL) was 3.90% and the proliferation inhibition rate (hCMEC/D3 cells [3]; 1000 μg/mL) was 1.98%.

B1: GCPF peptide (peptide)
peptide: RGDFRWPR
With B1 the Kd (integrin αvβ3 [4]) was 2.41 nM.
